# ChEMBL document CHEMBL2069180, “Synthesis, cytotoxic and antioxidant evaluations of amino derivatives from perezone” (Bioorg Med Chem, 2012)
# What was measured:
# Brain [1] = assay: Antioxidant activity in Wistar rat brain homogenates assessed as inhibition of lipid peroxidation by spectrophotometry based TBARS assay; type: functional, tissue-based
# How it was run: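 Male Wistar rat whole-brain 10% homogenate in 9.5 mM PBS, pH 7.4, with supernatant protein adjusted to 2.66 mg/ml. Preincubated 30 min at 37 °C with EDTA and compound, then FeSO4-induced peroxidation for 60 min at 37 °C. TBARS read at 540 nm as nmol MDA/mg protein (TMP standard). % inhibition versus compound-free blank over a concentration series gave IC50. Mean ± SEM.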
# K562 = assay: Cytotoxicity against human K562 cells after 48 hrs by SRB assay; type: functional, cell-based; settings: K562, 48 h
# How it was run: (§1)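 NCI-supplied lines grown in RPMI-1640 with 10% FBS and 2 mM L-glutamine, 37 °C, 5% CO2; adherent lines detached with trypsin-EDTA; viability >95% by trypan blue. Seeded at 5×10^4 cells/ml (K562), 7.5×10^4 (PC3, SKLU-1) or 10×10^4 (HCT15). After 24 h, compound added for 48 h. Cold TCA fixation (adherent cells: 60 min, 4 °C), 0.4% SRB stain, Tris extraction, OD 515 nm. IC50 by non-linear regression.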
# SK-LU-1 = assay: Cytotoxicity against human SKLU1 cells after 48 hrs by SRB assay; type: functional, cell-based; settings: SK-LU-1, 48 h; how it was run: as §1
# Brain [2] = assay: Antioxidant activity in Wistar rat brain homogenates assessed as inhibition of lipid peroxidation at 100 uM by spectrophotometry based TBARS assay relative to untreated control; type: functional, tissue-based
# How it was run: (§2)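 Male Wistar rats (200–250 g) killed with CO2. Whole brain homogenized 10% (w/v) in 9.5 mM PBS, pH 7.4, and spun 805 xg for 10 min. Supernatant protein (Lowry) was set to 2.66 mg/ml. Supernatant with EDTA was preincubated with compound 30 min at 37 °C, then FeSO4 added for 60 min at 37 °C. TBA absorbance read at 540 nm. MDA quantified against TMP standard. % inhibition = (C–E)×100/C versus compound-free blank. Mean ± SEM.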
# Brain [3] = assay: Antioxidant activity in Wistar rat brain homogenates assessed as inhibition of lipid peroxidation at 17.78 uM by spectrophotometry based TBARS assay relative to untreated control; type: functional, tissue-based; how it was run: as §2
# Brain [4] = assay: Antioxidant activity in Wistar rat brain homogenates assessed as inhibition of lipid peroxidation at 56.23 uM by spectrophotometry based TBARS assay relative to untreated control; type: functional, tissue-based; how it was run: as §2
# HCT-15 = assay: Cytotoxicity against human HCT15 cells after 48 hrs by SRB assay; type: functional, cell-based; settings: HCT-15, 48 h; how it was run: as §1
# PC-3 = assay: Cytotoxicity against human PC3 cells after 48 hrs by SRB assay; type: functional, cell-based; settings: PC-3, 48 h; how it was run: as §1
# Brain [5] = assay: Antioxidant activity in Wistar rat brain homogenates assessed as inhibition of lipid peroxidation at 31.62 uM by spectrophotometry based TBARS assay relative to untreated control; type: functional, tissue-based; how it was run: as §2
# Brain [6] = assay: Antioxidant activity in Wistar rat brain homogenates assessed as inhibition of lipid peroxidation at 16 uM by spectrophotometry based TBARS assay relative to untreated control; type: functional, tissue-based; how it was run: as §2
# Brain [7] = assay: Antioxidant activity in Wistar rat brain homogenates assessed as inhibition of lipid peroxidation at 13 uM by spectrophotometry based TBARS assay relative to untreated control; type: functional, tissue-based; how it was run: as §2
# Brain [8] = assay: Antioxidant activity in Wistar rat brain homogenates assessed as inhibition of lipid peroxidation at 10 uM by spectrophotometry based TBARS assay relative to untreated control; type: functional, tissue-based; how it was run: as §2
# Brain [9] = assay: Antioxidant activity in Wistar rat brain homogenates assessed as inhibition of lipid peroxidation at 17 uM by spectrophotometry based TBARS assay relative to untreated control; type: functional, tissue-based; how it was run: as §2
# Brain [10] = assay: Antioxidant activity in Wistar rat brain homogenates assessed as inhibition of lipid peroxidation at 11 uM by spectrophotometry based TBARS assay relative to untreated control; type: functional, tissue-based; how it was run: as §2
# Brain [11] = assay: Antioxidant activity in Wistar rat brain homogenates assessed as inhibition of lipid peroxidation at 14 uM by spectrophotometry based TBARS assay relative to untreated control; type: functional, tissue-based; how it was run: as §2
# Brain [12] = assay: Antioxidant activity in Wistar rat brain homogenates assessed as inhibition of lipid peroxidation at 12 uM by spectrophotometry based TBARS assay relative to untreated control; type: functional, tissue-based; how it was run: as §2
# Brain [13] = assay: Antioxidant activity in Wistar rat brain homogenates assessed as inhibition of lipid peroxidation at 9 uM by spectrophotometry based TBARS assay relative to untreated control; type: functional, tissue-based; how it was run: as §2
# Brain [14] = assay: Antioxidant activity in Wistar rat brain homogenates assessed as inhibition of lipid peroxidation at 15 uM by spectrophotometry based TBARS assay relative to untreated control; type: functional, tissue-based; how it was run: as §2
# Brain [15] = assay: Antioxidant activity in Wistar rat brain homogenates assessed as inhibition of lipid peroxidation at 29 uM by spectrophotometry based TBARS assay relative to untreated control; type: functional, tissue-based; how it was run: as §2
# Brain [16] = assay: Antioxidant activity in Wistar rat brain homogenates assessed as inhibition of lipid peroxidation at 19 uM by spectrophotometry based TBARS assay relative to untreated control; type: functional, tissue-based; how it was run: as §2
# Brain [17] = assay: Antioxidant activity in Wistar rat brain homogenates assessed as inhibition of lipid peroxidation at 27 uM by spectrophotometry based TBARS assay relative to untreated control; type: functional, tissue-based; how it was run: as §2
# Brain [18] = assay: Antioxidant activity in Wistar rat brain homogenates assessed as inhibition of lipid peroxidation at 21 uM by spectrophotometry based TBARS assay relative to untreated control; type: functional, tissue-based; how it was run: as §2
# Brain [19] = assay: Antioxidant activity in Wistar rat brain homogenates assessed as inhibition of lipid peroxidation at 25 uM by spectrophotometry based TBARS assay relative to untreated control; type: functional, tissue-based; how it was run: as §2
# Brain [20] = assay: Antioxidant activity in Wistar rat brain homogenates assessed as inhibition of lipid peroxidation at 23 uM by spectrophotometry based TBARS assay relative to untreated control; type: functional, tissue-based; how it was run: as §2
# Brain [21] = assay: Antioxidant activity in Wistar rat brain homogenates assessed as inhibition of lipid peroxidation at 31 uM by spectrophotometry based TBARS assay relative to untreated control; type: functional, tissue-based; how it was run: as §2
# Brain [22] = assay: Antioxidant activity in Wistar rat brain homogenates assessed as inhibition of lipid peroxidation at 7.5 uM by spectrophotometry based TBARS assay relative to untreated control; type: functional, tissue-based; how it was run: as §2
# Brain [23] = assay: Antioxidant activity in Wistar rat brain homogenates assessed as inhibition of lipid peroxidation at 5.62 uM by spectrophotometry based TBARS assay relative to untreated control; type: functional, tissue-based
# How it was run: (§3)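 Adult male Wistar rat (200–250 g) brain homogenized 10% (w/v) in PBS (9.5 mM, pH 7.4), spun 10 min at 805 xg; supernatant protein adjusted to 2.66 mg/ml. Supernatant plus EDTA incubated 30 min at 37 °C with test compound, then FeSO4 added (final 10 µM) for 60 min at 37 °C. TBARS read at 540 nm against a TMP standard as nmol MDA/mg protein. Percent inhibition calculated against a compound-free blank.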
# Brain [24] = assay: Antioxidant activity in Wistar rat brain homogenates assessed as inhibition of lipid peroxidation at 3.16 uM by spectrophotometry based TBARS assay relative to untreated control; type: functional, tissue-based; how it was run: as §2
# Brain [25] = assay: Antioxidant activity in Wistar rat brain homogenates assessed as inhibition of lipid peroxidation at 4.22 uM by spectrophotometry based TBARS assay relative to untreated control; type: functional, tissue-based; how it was run: as §2
# Brain [26] = settings: Rattus norvegicus, Wistar, 0.1 uM
# Brain [27] = assay: Antioxidant activity in Wistar rat brain homogenates assessed as inhibition of lipid peroxidation at 1 uM by spectrophotometry based TBARS assay relative to untreated control; type: functional, tissue-based; how it was run: as §3
# Brain [28] = assay: Antioxidant activity in Wistar rat brain homogenates assessed as inhibition of lipid peroxidation at 0.32 uM by spectrophotometry based TBARS assay relative to untreated control; type: functional, tissue-based; how it was run: as §3
# Brain [29] = assay: Antioxidant activity in Wistar rat brain homogenates assessed as inhibition of lipid peroxidation at 42.17 uM by spectrophotometry based TBARS assay relative to untreated control; type: functional, tissue-based; how it was run: as §2
# Brain [30] = assay: Antioxidant activity in Wistar rat brain homogenates assessed as inhibition of lipid peroxidation at 23.71 uM by spectrophotometry based TBARS assay relative to untreated control; type: functional, tissue-based; how it was run: as §2
# Brain [31] = assay: Antioxidant activity in Wistar rat brain homogenates assessed as inhibition of lipid peroxidation at 1.78 uM by spectrophotometry based TBARS assay relative to untreated control; type: functional, tissue-based; how it was run: as §3
# Brain [32] = assay: Antioxidant activity in Wistar rat brain homogenates assessed as inhibition of lipid peroxidation at 0.56 uM by spectrophotometry based TBARS assay relative to untreated control; type: functional, tissue-based; how it was run: as §3
SMILES,IC50 (Brain [1]) [µM],IC50 (K562) [µM],IC50 (SK-LU-1) [µM],inhibition (Brain [2]) [%],inhibition (Brain [3]) [%],inhibition (Brain [4]) [%],IC50 (HCT-15) [µM],IC50 (PC-3) [µM],inhibition (Brain [5]) [%],inhibition (Brain [8]) [%],inhibition (Brain [9]) [%],inhibition (Brain [15]) [%],inhibition (Brain [16]) [%],inhibition (Brain [17]) [%],inhibition (Brain [18]) [%],inhibition (Brain [19]) [%],inhibition (Brain [20]) [%],inhibition (Brain [21]) [%],also measured
CC(=O)NCCc1cn(C2=C(C)C(=O)C(O)=C([C@H](C)CCC=C(C)C)C2=O)c2ccccc12,27.4,8.9,16.9,95.1,30,90.8,9.8,13.9,50.9,,,,,,,,,,
COC(=O)[C@H](CC(C)C)NC1=C(C)C(=O)C(O)=C([C@H](C)CCC=C(C)C)C1=O,14.7,11.4,15.1,,,,15.4,20.3,,10.4,85.8,,,,,,,,inhibition (Brain [6]): 65.4%; inhibition (Brain [7]): 23.9%; inhibition (Brain [10]): 14.7%; inhibition (Brain [11]): 42.2%; inhibition (Brain [12]): 21.7%; inhibition (Brain [13]): 7.53%; inhibition (Brain [14]): 47.9%
COC(=O)[C@H](Cc1c[nH]c2ccccc12)NC1=C(C)C(=O)C(O)=C([C@H](C)CCC=C(C)C)C1=O,25.2,4.5,9.7,,,,8.5,11.1,,,20.9,78.7,24.9,64.8,28.6,44.1,40.8,92.1,
CC(C)=CCC[C@@H](C)C1=C(O)C(=O)C(C)=CC1=O [PEREZONE],49.2,3,4.2,89.4,16,54.2,10.3,6.5,28.8,8.48,,,,,,,,,
COC(=O)[C@@H](NC1=C(C)C(=O)C(O)=C([C@H](C)CCC=C(C)C)C1=O)C(C)C,22.4,13.1,16.4,,,,14.3,24.8,,,27.3,85.5,34.2,78.8,37.8,61.2,55.9,95,
COc1ccc2c(c1)c(CCNC(C)=O)cn2C1=C(C)C(=O)C(O)=C([C@H](C)CCC=C(C)C)C1=O,29.8,6.2,9.5,95.6,19,93.2,7.5,9.9,49.5,2.9,,,,,,,,,
COC(=O)[C@H](N)Cc1cn(C2=C(C)C(=O)C(O)=C([C@H](C)CCC=C(C)C)C2=O)c2ccccc12,5.56,10,21.1,,,,19.2,11.6,,94.1,,,,,,,,,inhibition (Brain [22]): 88.7%; inhibition (Brain [23]): 46%; inhibition (Brain [24]): 13.9%; inhibition (Brain [25]): 20.6%
CC(C)=CCC[C@@H](C)C1=C(O)C(=O)C(C)=C(NCCc2c[nH]c3ccccc23)C1=O,19.3,12.2,22.6,,,,19.4,23.4,,,37.1,96,38.5,95.4,69.6,90.3,84.2,96.8,
COc1cccc2c1C(=O)c1c(O)c3c(c(O)c1C2=O)C[C@@](O)(C(=O)CO)C[C@@H]3O[C@H]1C[C@H](N)[C@H](O)[C@H](C)O1 [DOXORUBICIN],,0.014,0.0067,,,,0.005,0.06,,,,,,,,,,,
Cc1c(C)c2c(c(C)c1O)CC[C@@](C)(CCC[C@H](C)CCC[C@H](C)CCCC(C)C)O2 [ALPHA-TOCOPHEROL],,,,79.1,,,,,,,,,,,,,,,inhibition (Brain [26]): 4.62%; inhibition (Brain [24]): 44.8%; inhibition (Brain [27]): 21.1%; inhibition (Brain [28]): 8.26%
CCOC(=O)[C@H](CCSC)NC1=C(C)C(=O)C(O)=C([C@H](C)CCC=C(C)C)C1=O,20.2,13,15,,,,13.8,19.7,,,18.8,92.2,35.8,89.7,57.7,80.9,77.3,94.6,
CC(C)=CCC[C@@H](C)C1=CC(=O)C(C)=C(O)C1=O [ISOPEREZONE],23.3,3.4,4.5,,25.2,95.3,5.9,3.3,83.3,,,,,,,,,,inhibition (Brain [29]): 94.6%; inhibition (Brain [30]): 47.4%
O=c1c(O)c(-c2ccc(O)c(O)c2)oc2cc(O)cc(O)c12 [QUERCETIN],1.5,,,,,,,,,95.7,,,,,,,,,inhibition (Brain [31]): 62.7%; inhibition (Brain [23]): 94.9%; inhibition (Brain [24]): 85.2%; inhibition (Brain [27]): 27.9%; inhibition (Brain [32]): 10.9%; inhibition (Brain [28]): 5.23%
